CaV13 ICDI inh: Disruptors of the CACNA1D IQ motif to Ca2+-dependent inactivation inhibitor domain association, primary screening, Förster resonance energy transfer in intact living …; AID 743397; inhibition, % at 12.3 µM; HEK cells, CFP/YFP FRET ICDI-IQ, plate reader, 10 min; percent FRET-ratio fall versus neutral wells; 0.098% of 340,000 active;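 active = mean replicate inhibition of at least 30% and at least 1% of replicates passing that level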;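 also: 0% = median of the neutral control wells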
ADAM10 inh: inhibits human ADAM10. recombinant ADAM10, EDANS/DABCYL FRET peptide cleavage, 3 h. O14672. AID 720582. 0.62% of 370,000 active. inhibition, % at 7 µM;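 active = inhibition above a per-campaign cutoff equal to the mean of compounds falling between control-based bounds plus 3 SD, cut at about 20% in these data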;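 also: 0% = DMSO wells while the 100% control is not disclosed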
Target sequence (O14672 214-748 limits assumed): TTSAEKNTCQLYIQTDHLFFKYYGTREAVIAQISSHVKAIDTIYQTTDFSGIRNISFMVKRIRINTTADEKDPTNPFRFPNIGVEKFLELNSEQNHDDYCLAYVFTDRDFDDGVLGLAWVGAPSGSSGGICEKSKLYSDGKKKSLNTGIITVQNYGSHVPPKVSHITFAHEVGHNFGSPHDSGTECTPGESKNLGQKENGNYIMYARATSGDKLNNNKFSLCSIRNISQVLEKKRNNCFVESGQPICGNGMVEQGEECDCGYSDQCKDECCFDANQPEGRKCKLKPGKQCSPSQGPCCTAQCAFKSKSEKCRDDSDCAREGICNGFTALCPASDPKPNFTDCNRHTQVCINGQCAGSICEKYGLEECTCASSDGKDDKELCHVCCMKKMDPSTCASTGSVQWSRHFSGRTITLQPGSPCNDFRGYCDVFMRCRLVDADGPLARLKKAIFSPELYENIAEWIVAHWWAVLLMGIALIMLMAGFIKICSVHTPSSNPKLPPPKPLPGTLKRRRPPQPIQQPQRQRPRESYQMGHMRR
CendR NRP1 mod: alters CendR peptide binding to human NRP-1; FAM-RPARPAR peptide binding to NRP-1, fluorescence polarization; inhibition, % at 25 µM; 0.85% of 360,000 active; AID 602438;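 active = inhibition or corrected inhibition above about 18%, plus a signal ratio from 0.5 to 1.5, limit read from the data, passing the limit was not always enough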
ADAM17 inh: inhibits human ADAM17 | 0.83% of 370,000 active | AID 720648 | recombinant ADAM17, EDANS/DABCYL FRET peptide cleavage | P78536 | inhibition, % at 6.95 µM;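 active = inhibition above the mean of compounds lying between control limits plus 3 SD, set per campaign, cut at about 8.5% in these data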;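 also: 0% = DMSO-only wells as the low control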
FAS-TE inh: inhibitors of human fatty acid synthase thioesterase domain. P49327. recombinant FAS-TE, OMFH fluorogenic substrate, fluorescence endpoint. inhibition, % at 15 µM. 0.67% of 360,000 active. AID 602261;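 active = compounds whose normalised, plate-corrected inhibition of enzyme fluorescence in the single-dose primary screen is 50% or more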;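 also: 0% = DMSO with enzyme and 100% = substrate without enzyme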
Arr AP2 block: human beta-arrestin and AP2 interaction inhibition; 0.31% of 340,000 active; FITC-arrestin peptide / GST-AP2 beads, flow cytometry; AP2 beta2 appendage carries R879A mutation; AID 504490; inhibition, % at 10 µM;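 active = inhibition above a set limit, near 3 SD of compounds lacking own fluorescence, cut at about 54% in these data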;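 also: plate controls were DMSO wells for no effect and 5 µM unlabelled arrestin peptide for full effect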
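system = GST-tagged AP2 beta2-adaptin appendage (R879A) on 4 µm glutathione beads | reagent = FITC-labelled arrestin peptide probe, 50 nM final | schedule = compound with beads 12 min RT, then probe 1 h RT | signal = HyperCyt-sampled flow cytometry, FL1 channel, ex 488/em 535 nm | read-out = percent response from loss of bead-bound FITC fluorescence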
ADAM10 ctr: ADAM10 inhibition, counter-screen for ADAM17 exosite hits; shares compounds with ADAM17 inh; inhibition, % at 6.95 µM; 47% of 2,900 active; recombinant ADAM10, EDANS/DABCYL FRET peptide cleavage, 3 h;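 active = mean inhibition over the triplicate runs exceeds the activity threshold set in the earlier primary screen, cut at about 20% in these data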;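 also: 0% = DMSO wells and 100% = marimastat wells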
ADAM17 confirm: human ADAM17 inhibition, confirmation | AID 743257 | shares compounds with ADAM17 inh | inhibition, % at 6.95 µM | recombinant ADAM17, EDANS/DABCYL QFRET peptide cleavage | 65% of 2,900 active;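 active = mean inhibition across replicates above the hit cutoff set in the primary screen, cut at about 8.5% in these data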;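 also: 0% = DMSO wells and 100% = marimastat wells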
* marks the source's active call; other numbers are inactive results. Shown are actives, neighbours in structure and some others; about 2.9% of the full set was active somewhere.

CC(C)N=c1scc(-c2cccs2)n1/N=C/c1ccc(O)c(O)c1O was read as CaV13 ICDI inh -6, ADAM10 inh 8, CendR NRP1 mod -3, ADAM17 inh 9.3*, FAS-TE inh 11, Arr AP2 block 18, ADAM10 ctr 14 and ADAM17 confirm 12*.
CC(C)Cn1cnc2c(Sc3c([N+](=O)[O-])ncn3C)nc(N)nc21 was read as CaV13 ICDI inh -7, ADAM10 inh 13, CendR NRP1 mod 7, ADAM17 inh 9.4*, FAS-TE inh -4, Arr AP2 block 18, ADAM10 ctr 16 and ADAM17 confirm 8.
CCN(CC)C(=O)C1=C(C)N(Cc2ccc(C(C)(C)C)cc2)C(=O)C(CC(=O)NC(c2ccccc2)c2ccccc2)C1 (centres undefined) was read as CaV13 ICDI inh -3, ADAM10 inh 5, CendR NRP1 mod -4, ADAM17 inh 9.3*, FAS-TE inh 14, ADAM10 ctr 27* and ADAM17 confirm 13*.
Screening CCc1ccc(NC(=O)COC(=O)/C=C/c2ccco2)cc1 returned CaV13 ICDI inh -6, ADAM10 inh 5, CendR NRP1 mod -8, ADAM17 inh 11*, FAS-TE inh -2, Arr AP2 block 42, ADAM10 ctr 2 and ADAM17 confirm 4.
COC(=O)[C@]12C[C@H](CC(=O)N3CCOCC3)C(=O)N(Cc3ccc4c(c3)OCO4)C1=C[C@H](COCc1ccccc1)O[C@@H]2C was read as CaV13 ICDI inh -9, ADAM10 inh -1 and ADAM17 inh -4.
CCN1C(=O)C(CC(=O)Nc2ccc(Br)cc2)N(CCCc2ccccc2)C1=S (centres undefined) was read as CaV13 ICDI inh -5, ADAM10 inh 18, CendR NRP1 mod -7, ADAM17 inh 9.0*, FAS-TE inh 45, Arr AP2 block 6, ADAM10 ctr 35* and ADAM17 confirm 20*.
Screening CCc1cc(/C(Cc2ccc3ccccc3n2)=N\O)c(O)cc1O returned CaV13 ICDI inh 0, ADAM10 inh 15, CendR NRP1 mod -10, ADAM17 inh 9.2*, FAS-TE inh -138, Arr AP2 block 10, ADAM10 ctr 30* and ADAM17 confirm 22*.
`COc1ccc(-c2ccc(C)cc2)cc1[C@H]1[C@@H]2C=CCC[C@@]2(C)C(=O)N1Cc1ccccc1` gave CaV13 ICDI inh -4, ADAM10 inh 0, CendR NRP1 mod 9, ADAM17 inh 0, FAS-TE inh 32 and Arr AP2 block -4.
For CCc1ccccc1-c1cc(C(=O)OC)c2n(c1=O)CCC2 the results were ADAM10 inh -3 and ADAM17 inh -1.
`CCN(CC)S(=O)(=O)c1ccc(OC)c(NC(=O)c2ccc(OC)c([N+](=O)[O-])c2)c1` gave ADAM10 inh 13, CendR NRP1 mod 12, ADAM17 inh 13*, FAS-TE inh 20, Arr AP2 block -5, ADAM10 ctr 0 and ADAM17 confirm 1.
For CC(C)(C)[C@@H]1COC(=O)[C@H](Cc2ccc(F)cc2)CC/C=C\C[C@H](CC(=O)N(CCO)Cc2ccccc2)C(=O)N1 the results were CaV13 ICDI inh -12, ADAM10 inh 14, CendR NRP1 mod 0, ADAM17 inh 11*, FAS-TE inh -2, Arr AP2 block 2, ADAM10 ctr 7 and ADAM17 confirm 5.
Screening CCN(CC)c1ccc(NC(=O)c2ccccc2Br)cc1S(=O)(=O)Nc1ccccc1OC returned CaV13 ICDI inh -2, ADAM10 inh 16, CendR NRP1 mod -2, ADAM17 inh 4, FAS-TE inh 27 and Arr AP2 block -2.
Screening COc1ccc(OC)c(NC(=O)CSc2nc(O)cc(=O)n2CC(C)C)c1 returned CaV13 ICDI inh -6, ADAM10 inh 8, CendR NRP1 mod -14, ADAM17 inh 9.3*, FAS-TE inh -3, Arr AP2 block 2, ADAM10 ctr 3 and ADAM17 confirm 4.
For CC12CCC(C(=O)NC(c3ccccc3)c3ccccc3)(OC1=O)C2(C)C (centres undefined) the results were CaV13 ICDI inh -6, ADAM10 inh 12, CendR NRP1 mod -6, ADAM17 inh 9.1*, FAS-TE inh 10, Arr AP2 block -7, ADAM10 ctr -5 and ADAM17 confirm -1.
CC(C)(C)OC(=O)N1CCc2onc(-c3ccccc3[N+](=O)[O-])c2C1=O was read as CaV13 ICDI inh -10, ADAM10 inh 0, CendR NRP1 mod 1 and ADAM17 inh -3.
O=C(Nc1ccccc1)c1ccc(-c2ccccc2C(F)(F)F)o1 was read as CaV13 ICDI inh -4, ADAM10 inh 16, CendR NRP1 mod -4, ADAM17 inh 9.2*, FAS-TE inh 31, Arr AP2 block 6, ADAM10 ctr 15 and ADAM17 confirm 9.
`O=C(N[C@H](C(=O)N1CCC[C@H]1C(=O)NC1CCCC1)C1CCCCC1)c1ccccc1` gave CaV13 ICDI inh -2, ADAM10 inh -4 and ADAM17 inh -3.
Screening CC1=C(C(=O)N2CCOCC2)CC(CC(=O)NCc2cccc3ccccc23)C(=O)N1Cc1ccc(C(C)(C)C)cc1 (centres undefined) returned CaV13 ICDI inh -4, ADAM10 inh 3, CendR NRP1 mod 2, ADAM17 inh 9.0*, FAS-TE inh 12, ADAM10 ctr 14 and ADAM17 confirm 7.
O=C(CCNS(=O)(=O)c1ccccc1)NCCCSc1ccccc1 was read as CaV13 ICDI inh -5, ADAM10 inh -8, CendR NRP1 mod -6, ADAM17 inh -3, FAS-TE inh -2 and Arr AP2 block -7.
CCCCC(=O)Nc1cccc(-c2csc(-c3ccccc3)n2)c1 was read as CaV13 ICDI inh -5, ADAM10 inh 17, CendR NRP1 mod -2, ADAM17 inh 8.9*, FAS-TE inh 25, Arr AP2 block 0, ADAM10 ctr 22* and ADAM17 confirm 17*.

Compound activity (PubChem BioAssay)
